In ChEMBL document CHEMBL2146464, “Structure-activity relationship study of nitrosopyrimidines acting as antifungal agents” (Bioorg Med Chem, 2012):
Values after ≈ are worked out from the molar mass of the structure shown. Active and inactive are the calls of the source. The rule behind the calls is not given here.

Legend:
Candida albicans [1] = assay: Antifungal activity against Candida albicans ATCC 10231 after 48 hrs by NCCLS broth microdilution method; assay type: functional; conditions: ATCC 10231, 48 h, read-out: MIC100
Summary of the method: (§1)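 Yeast MIC by NCCLS M27-A3 broth microdilution in RPMI-1640 buffered to pH 7.0 with MOPS. Twofold dilutions of 250–0.98 µg/mL, final DMSO ≤1%. Inoculum 1–5 × 10³ CFU/mL. Incubated at 30 °C in a moist dark chamber. Read visually at 48 h. MIC100 is the lowest concentration with no visible growth versus drug-free control.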

Candida tropicalis [2] = assay: Antifungal activity against Candida tropicalis after 48 hrs by NCCLS broth microdilution method; assay type: functional; conditions: read-out: MIC100; summary of the method: as §1
Cryptococcus neoformans [3] = assay: Antifungal activity against Cryptococcus neoformans ATCC 32264 after 48 hrs by NCCLS broth microdilution method; assay type: functional; conditions: ATCC 32264, 48 h, read-out: MIC100; summary of the method: as §1
Candida tropicalis [4] = assay: Antifungal activity against Candida tropicalis by microplate reader analysis; assay type: functional
Cryptococcus neoformans [5] = assay: Fungicidal activity against Cryptococcus neoformans ATCC 32264 after 48 hrs by agar plate dilution method; assay type: functional; conditions: ATCC 32264, 48 h
Summary of the method: (§2)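 MFC: after the microdilution MIC, material from each clear well was plated onto RPMI-1640 agar buffered with MOPS. Plates incubated at 30 °C and read after 48 h. MFC is the lowest concentration giving total inhibition of visible growth.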

Candida albicans [6] = assay: Fungicidal activity against Candida albicans ATCC 10231 at 0.98 to 250 ug/mL after 48 hrs by agar plate dilution method; assay type: functional, organism-based; summary of the method: as §2
Candida tropicalis [7] = assay: Fungicidal activity against Candida tropicalis at 0.98 to 250 ug/mL after 48 hrs by agar plate dilution method; assay type: functional, organism-based; summary of the method: as §2
Aspergillus flavus = assay: Antifungal activity against Aspergillus flavus ATCC 9170 at 0.98 to 250 ug/mL by NCCLS broth microdilution method; assay type: functional, organism-based
Summary of the method: (§3)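 MIC by broth microdilution per NCCLS M27-A3/M38-A2 in RPMI-1640 buffered to pH 7.0 with MOPS. Twofold dilutions from 250–0.98 µg/mL, final DMSO ≤1%. Inoculum 1–5 × 10³ CFU/mL. Incubated in a moist dark chamber, 30 °C for Aspergillus and 28–30 °C for dermatophytes. Read visually when control growth allowed. Endpoint is the lowest concentration giving total inhibition of visible growth (MIC100).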

Aspergillus fumigatus = assay: Antifungal activity against Aspergillus fumigatus ATCC 26934 at 0.98 to 250 ug/mL by NCCLS broth microdilution method; assay type: functional, organism-based; summary of the method: as §3
Aspergillus niger = assay: Antifungal activity against Aspergillus niger ATCC 9029 at 0.98 to 250 ug/mL by NCCLS broth microdilution method; assay type: functional, organism-based; summary of the method: as §3
Nannizzia gypsea = assay: Antifungal activity against Microsporum gypseum CCC 115 at 0.98 to 250 ug/mL by NCCLS broth microdilution method; assay type: functional, organism-based; summary of the method: as §3
Trichophyton rubrum = assay: Antifungal activity against Trichophyton rubrum CCC 110 at 0.98 to 250 ug/mL by NCCLS broth microdilution method; assay type: functional, organism-based; summary of the method: as §3
[8] = system: Trichophyton mentagrophytes; assay: Antifungal activity against Trichophyton mentagrophytes ATCC 9972 at 0.98 to 250 ug/mL by NCCLS broth microdilution method; assay type: functional, organism-based; summary of the method: as §3
Candida albicans [9] = assay: Antifungal activity against Candida albicans ATCC 10231 assessed as growth inhibition at 250 ug/mL after 24 hrs by microplate reader analysis; assay type: functional; conditions: ATCC 10231, 24 h, read-out: GI
Summary of the method: (§4)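 96-well RPMI-1640 wells with compound at final 250–0.98 µg/mL (DMSO ≤1%). Inoculum 100 µL, 1–5 × 10³ CFU/mL, 200 µL final. Each well includes growth (DMSO, no compound) and sterility controls. % inhibition = 100 − (CTW−SCW)/(GCW−SCW) × 100, run in duplicate.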

Candida tropicalis [10] = assay: Antifungal activity against Candida tropicalis assessed as growth inhibition at 250 ug/mL by microplate reader analysis; assay type: functional; conditions: read-out: GI
Cryptococcus neoformans [11] = assay: Antifungal activity against Cryptococcus neoformans ATCC 32264 assessed as growth inhibition at 250 ug/mL after 48 hrs by microplate reader analysis; assay type: functional; conditions: ATCC 32264, 48 h, read-out: GI
Summary of the method: (§5)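 Microplate growth-inhibition assay in RPMI-1640, compound at final 250–0.98 µg/mL (DMSO ≤1%). Inoculum 1–5 × 10³ CFU/mL. Sterility and DMSO growth controls included. Percent inhibition is computed from blank-corrected OD relative to the growth control, tested in duplicate.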

Candida albicans [12] = assay: Antifungal activity against Candida albicans ATCC 10231 assessed as growth inhibition at 125 ug/mL after 24 hrs by microplate reader analysis; assay type: functional; conditions: ATCC 10231, 24 h, read-out: GI; summary of the method: as §4
Candida tropicalis [13] = assay: Antifungal activity against Candida tropicalis assessed as growth inhibition at 125 ug/mL by microplate reader analysis; assay type: functional; conditions: read-out: GI
Cryptococcus neoformans [14] = assay: Antifungal activity against Cryptococcus neoformans ATCC 32264 assessed as growth inhibition at 125 ug/mL after 48 hrs by microplate reader analysis; assay type: functional; conditions: ATCC 32264, 48 h, read-out: GI; summary of the method: as §5
Candida albicans [15] = assay: Antifungal activity against Candida albicans ATCC 10231 assessed as growth inhibition at 62.5 ug/mL after 24 hrs by microplate reader analysis; assay type: functional; conditions: ATCC 10231, 24 h, read-out: GI; summary of the method: as §4
Candida tropicalis [16] = assay: Antifungal activity against Candida tropicalis assessed as growth inhibition at 62.5 ug/mL by microplate reader analysis; assay type: functional; conditions: read-out: GI
Cryptococcus neoformans [17] = assay: Antifungal activity against Cryptococcus neoformans ATCC 32264 assessed as growth inhibition at 62.5 ug/mL after 48 hrs by microplate reader analysis; assay type: functional; conditions: ATCC 32264, 48 h, read-out: GI; summary of the method: as §5
Candida albicans [18] = assay: Antifungal activity against Candida albicans ATCC 10231 assessed as growth inhibition at 31.25 ug/mL after 24 hrs by microplate reader analysis; assay type: functional; conditions: ATCC 10231, 24 h, read-out: GI; summary of the method: as §4
Candida tropicalis [19] = assay: Antifungal activity against Candida tropicalis assessed as growth inhibition at 31.25 ug/mL by microplate reader analysis; assay type: functional; conditions: read-out: GI
Cryptococcus neoformans [20] = assay: Antifungal activity against Cryptococcus neoformans ATCC 32264 assessed as growth inhibition at 31.25 ug/mL after 48 hrs by microplate reader analysis; assay type: functional; conditions: ATCC 32264, 48 h, read-out: GI; summary of the method: as §5
Candida albicans [21] = assay: Antifungal activity against Candida albicans ATCC 10231 assessed as growth inhibition at 15.6 ug/mL after 24 hrs by microplate reader analysis; assay type: functional; conditions: ATCC 10231, 24 h, read-out: GI; summary of the method: as §4
Candida tropicalis [22] = assay: Antifungal activity against Candida tropicalis assessed as growth inhibition at 15.6 ug/mL by microplate reader analysis; assay type: functional; conditions: read-out: GI
Cryptococcus neoformans [23] = assay: Antifungal activity against Cryptococcus neoformans ATCC 32264 assessed as growth inhibition at 15.6 ug/mL after 48 hrs by microplate reader analysis; assay type: functional; conditions: ATCC 32264, 48 h, read-out: GI; summary of the method: as §5
Candida albicans [24] = assay: Antifungal activity against Candida albicans ATCC 10231 assessed as growth inhibition at 7.8 ug/mL after 24 hrs by microplate reader analysis; assay type: functional; conditions: ATCC 10231, 24 h, read-out: GI; summary of the method: as §4
Candida tropicalis [25] = assay: Antifungal activity against Candida tropicalis assessed as growth inhibition at 7.8 ug/mL by microplate reader analysis; assay type: functional; conditions: read-out: GI
Cryptococcus neoformans [26] = assay: Antifungal activity against Cryptococcus neoformans ATCC 32264 assessed as growth inhibition at 7.8 ug/mL after 48 hrs by microplate reader analysis; assay type: functional; conditions: ATCC 32264, 48 h, read-out: GI; summary of the method: as §5
Candida albicans [27] = assay: Antifungal activity against Candida albicans ATCC 10231 assessed as growth inhibition at 3.9 ug/mL after 24 hrs by microplate reader analysis; assay type: functional; conditions: ATCC 10231, 24 h, read-out: GI; summary of the method: as §4
Candida tropicalis [28] = assay: Antifungal activity against Candida tropicalis assessed as growth inhibition at 3.9 ug/mL by microplate reader analysis; assay type: functional; conditions: read-out: GI
Cryptococcus neoformans [29] = assay: Antifungal activity against Cryptococcus neoformans ATCC 32264 assessed as growth inhibition at 3.9 ug/mL after 48 hrs by microplate reader analysis; assay type: functional; conditions: ATCC 32264, 48 h, read-out: GI; summary of the method: as §5
Candida albicans [30] = assay: Antifungal activity against Candida albicans ATCC 10231 after 24 hrs by microplate reader analysis; assay type: functional; conditions: ATCC 10231, 24 h; summary of the method: as §4
[31] = Acute toxicity in bony fish assessed as mortality at 38.4 ug/mL after 96 hrs; conditions: actinopterygii; read-out: Activity
Summary of the method: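 Guppy (Poecilia reticulata) acute static exposure: 10 fish per concentration in 2 L wide-mouthed jars holding the test solution. Compounds were added from […] to give the final concentrations. Dead fish were counted and removed every 24 h, with general condition noted; percentage mortality was scored at 96 h. Two experiments, each in triplicate.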

Cryptococcus neoformans [32] = assay: Antifungal activity against Cryptococcus neoformans ATCC 32264 after 48 hrs by microplate reader analysis; assay type: functional; conditions: ATCC 32264, 48 h; summary of the method: as §5

## COc1nc(N)nc(Nc2cccc(Cl)c2)c1N=O
Candida albicans [1]
  MIC: 125 µg/mL (≈ 447 µM)
Candida tropicalis [2]
  MIC: 125 µg/mL (≈ 447 µM)
Cryptococcus neoformans [3]
  MIC: 125 µg/mL (≈ 447 µM)
Candida tropicalis [4]
  MIC50: 3.9 µg/mL (≈ 13.9 µM)
Cryptococcus neoformans [5]
  MFC: 250 µg/mL (≈ 894 µM)
Candida albicans [6]
  Activity: inactive
Candida tropicalis [7]
  Activity: inactive
Aspergillus flavus
  Activity: inactive
Aspergillus fumigatus
  Activity: inactive
Aspergillus niger
  Activity: inactive
Nannizzia gypsea
  Activity: inactive
Trichophyton rubrum
  Activity: inactive
[8]
  Activity: inactive
Candida albicans [9]
  inhibition of growth at 250 µg/mL: 100%
Candida tropicalis [10]
  inhibition of growth at 250 µg/mL: 100%
Cryptococcus neoformans [11]
  inhibition of growth at 250 µg/mL: 100%
Candida albicans [12]
  inhibition of growth at 125 µg/mL: 100%
Candida tropicalis [13]
  inhibition of growth at 125 µg/mL: 100%
Cryptococcus neoformans [14]
  inhibition of growth at 125 µg/mL: 100%
Candida albicans [15]
  inhibition of growth at 62.5 µg/mL: 92.7%
Candida tropicalis [16]
  inhibition of growth at 62.5 µg/mL: 87.9%
Cryptococcus neoformans [17]
  inhibition of growth at 62.5 µg/mL: 83.7%
Candida albicans [18]
  inhibition of growth at 31.25 µg/mL: 91.8%
Candida tropicalis [19]
  inhibition of growth at 31.25 µg/mL: 85.2%
Cryptococcus neoformans [20]
  inhibition of growth at 31.25 µg/mL: 81.3%
Candida albicans [21]
  inhibition of growth at 15.6 µg/mL: 86.3%
Candida tropicalis [22]
  inhibition of growth at 15.6 µg/mL: 75.2%
Cryptococcus neoformans [23]
  inhibition of growth at 15.6 µg/mL: 80.6%
Candida albicans [24]
  inhibition of growth at 7.8 µg/mL: 80.3%
Candida tropicalis [25]
  inhibition of growth at 7.8 µg/mL: 64.5%
Cryptococcus neoformans [26]
  inhibition of growth at 7.8 µg/mL: 74.9%
Candida albicans [27]
  inhibition of growth at 3.9 µg/mL: 53.3%
Candida tropicalis [28]
  inhibition of growth at 3.9 µg/mL: 48.8%
Cryptococcus neoformans [29]
  inhibition of growth at 3.9 µg/mL: 53.2%
Candida albicans [30]
  MIC50: 3.9 µg/mL (≈ 13.9 µM)
[31]
  mortality at 96 h, 38.4 ug/mL: 0%
Cryptococcus neoformans [32]
  MIC50: 3.9 µg/mL (≈ 13.9 µM)
